# Assay results gathered from unrelated publications.
# Lines come from different studies, so protocols differ.
# TYK2 JH2: Non-receptor tyrosine-protein kinase TYK2, JH2 (TYK2, Homo sapiens, UniProt P29597)
# TYK2: Non-receptor tyrosine-protein kinase TYK2 (TYK2, Homo sapiens, UniProt P29597)
# TYK2 JH1: Non-receptor tyrosine-protein kinase TYK2, JH1 (TYK2, Homo sapiens, UniProt P29597)
Structure (SMILES),target,test,conditions,endpoint,value
CCC(=O)N[C@@H]1CC[C@H](C(=O)N(C)c2ccc(-c3nc4ccccc4o3)cc2)C1,TYK2 JH2,"cell-free assay, competition with immobilised ligand",1 µM,remaining binding,100%
CC/C(=N\NC(=O)NCc1cccc(O)c1)c1ccc(O)c(C)c1O,TYK2,"enzyme activity, inhibitor",0.1 µM,inhibition,7.2%
O=C1NC(=O)c2cc(Nc3ccc(F)cc3)c(Nc3ccc(F)cc3)cc21,TYK2,cell-free assay,0.5 µM,remaining signal,80.6%
Cc1ccc(NC(=O)c2ccc(C)c(C(F)(F)F)c2)cc1C#Cc1nn(C2CCC(O)CC2)c2ncnc(N)c12 (stereo not shown),TYK2,cell-free assay,10 µM,remaining signal,36%
CN(C)C(=O)Cn1cc(-c2nc(C3(c4ccc(-c5cnc(N)nc5)cc4)CC3)no2)cn1,TYK2 JH2,"cell-free assay, competition with immobilised ligand",1 µM,remaining binding,90%
CC(C)(C)c1nc(-c2cccc(NS(=O)(=O)c3c(F)cccc3F)c2F)c(-c2ccnc(N)n2)s1,TYK2,"enzyme activity, inhibitor, radiometric",1 µM,remaining activity,96%
c1cnn2ncc(-c3ccnc(N4CCC45COC5)n3)c2c1,TYK2 JH1,cell-free assay,1 µM,remaining signal,64%
CN1CC(Oc2cnc(C#N)cc2-c2ccn3nc(NC(=O)C4CC4)cc3c2)C1,TYK2,"enzyme activity, inhibitor",1 µM,inhibition,-10%
Cc1cnc(NC2CCOCC2)nc1-n1cnc(C(=O)NC(CN)c2cc(F)cc(Cl)c2)c1 (stereo not shown),TYK2,"enzyme activity, inhibitor, radiometric",1 µM,remaining activity,96%
CCOCCn1cc(C(=O)Nc2ccc(-n3nc(-c4cccnc4)cc3C(F)(F)F)cn2)ccc1=O,TYK2 JH1,"cell-free assay, competition with immobilised ligand",1 µM,remaining binding,100%
Nc1nc(Nc2ccc(S(N)(=O)=O)cc2)nn1C(=O)c1c(F)cccc1F,TYK2,cell-free assay,0.5 µM,remaining signal,0.878%
C[C@H]1CCN(c2nccc(-c3cnn4ncccc34)n2)C1,TYK2 JH1,cell-free assay,1 µM,remaining signal,63%
CS(=O)(=O)NCC[C@H](NC(=O)c1cncc2c1cnn2-c1ccc(F)cc1)c1ccnc(S(C)(=O)=O)c1,TYK2 JH1,"cell-free assay, competition with immobilised ligand",1 µM,remaining binding,100%
Nc1ncnc2occ(-c3ccc(NC(=O)Nc4cc(C(F)(F)F)ccc4F)cc3)c12,TYK2 JH1,"cell-free assay, inhibitor",20 µM,remaining signal,55%
CCN(CC)CCNC(=O)c1c(C)[nH]c(/C=C2\C(=O)Nc3ccc(F)cc32)c1C,TYK2,cell-free assay,0.5 µM,remaining signal,52.6%
F[C@@H]1CCN(c2nccc(-c3cnn4ncccc34)n2)C1,TYK2 JH1,"cell-free assay, competition with immobilised ligand",1 µM,remaining binding,100%
C[C@@]1(Cc2ccc(C#N)cc2)C(=O)N(c2cc(Cl)cc(Cl)c2)c2ncc(C(=O)NC3(c4nc(C5CCC5)no4)CC3)n21,TYK2 JH1,"cell-free assay, competition with immobilised ligand",1 µM,remaining binding,100%
CC1CCCN1c1nccc(-c2cnn3ncccc23)n1 (stereo not shown),TYK2,binding,1 µM,remaining binding,87%
O=C(Nc1cnn(-c2csc(C(=O)NC3COC3)c2)c1)Nc1c(F)cccc1Cl,TYK2,"enzyme activity, inhibitor",5 µM,remaining activity,89.3%
